From ChEMBL document CHEMBL2203117, “Synthesis and biological activities of N-(3-carboxylpropyl)-5-amino-2-hydroxy-3-tridecyl-1,4-benzoquinone and analogues” (2012)
Calls of active or inactive are those of the source. No cut-off for these calls is given here.

What was measured:
CCRF-CEM = experiment: Antioxidant activity in human CEM cells assessed as inhibition of glutathione depletion-induced ROS production at 5 uM after 16 hrs using DCFH-DA staining by flow cytometry analysis; format: functional, cell-based
How it was run: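 CEM leukemia lymphocytes (5 × 10⁵ cells in 1 mL) were given compound for 16 h at 37 °C in 5% CO2. They were then exposed to 5 mM diethyl maleate for 40 min to deplete GSH. After a PBS wash they were stained with 10 μM DCFH-DA in PBS with 20 mM glucose for 20 min at 37 °C in the dark. DCF fluorescence was read by flow cytometry (488 nm excitation, FL1-H), 10 000 events. Mean ± SEM of two experiments, each in duplicate.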

GM15850 [1] = experiment: Cytoprotective activity in human GM15850 cells assessed as glutathione depletion-induced reduction of cell viability at 5 uM after 17 hrs by trypan blue exclusion assay relative to control; format: functional
How it was run: (§1)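 FRDA lymphocytes were grown in RPMI 1640 with 15% fetal calf serum and 2 mM glutamine. Cells seeded at 5 × 10⁵ cells/mL were preincubated with compound for 17 h at 37 °C, then given 5 mM DEM for a further 6 h. Viability was scored by 0.4% trypan blue exclusion on a hemacytometer, counting at least 500 cells per group. Values are % of the untreated control (100%). Mean ± SEM, n = 3.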

GM15850 [2] = experiment: Antioxidant activity in human GM15850 cells assessed as inhibition of glutathione depletion-induced ROS production at 5 uM after 16 hrs using DCFH-DA staining by flow cytometry analysis; format: functional, cell-based
How it was run: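 FRDA lymphocytes (5 × 10⁵ cells in 1 mL) were pretreated with compound for 16 h at 37 °C in 5% CO2. GSH was then depleted with 5 mM diethyl maleate for 80 min. Cells were washed and loaded with 10 μM DCFH-DA in PBS with 20 mM glucose for 20 min at 37 °C in the dark. DCF was measured by flow cytometry (488 nm, FL1-H), 10 000 events. Two experiments in duplicate, mean ± SEM.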

[3] = Antioxidant activity in human GM15850 cells assessed as inhibition of glutathione depletion-induced lipid peroxidation at 5 uM after 16 hrs using C11-BODIPY581/591 by FACS analysis relative to control; format: functional; set-up: scale not given: the % may be the effect or the level left
How it was run: (§2)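 FRDA lymphocytes at 5 × 10⁵ cells/mL received compound (5 or 10 μM final) for 16 h at 37 °C. Cells were loaded with 1 μM C11-BODIPY581/591 in phenol red-free RPMI for 30 min in the dark, then stressed with 5 mM DEM for 2 h. After washing, green (oxidized) fluorescence was read by FACS, 10 000 events. Scavenging % = [(100 − % mean)/(100 − % mean of untreated control)] × 100. Duplicates, three independent experiments.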

GM15850 [4] = experiment: Protection against DEM-induced loss of mitochondrial membrane potential in human GM15850 cells at 5 uM after 16 hrs using TMRM/JC-1 staining by flow cytometry analysis relative to control; format: functional
How it was run: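 FRDA lymphocytes were pretreated with compound for 16 h, then given 5 mM DEM for 140 min. Cells were washed twice with PBS and stained with 250 nM TMRM in PBS-glucose for 15 min at 37 °C in the dark. Flow cytometry read the FL2-H channel (488 nm excitation), 10 000 events, with FCCP as the depolarized control. Result is the % of cells with intact Δψm (top right quadrant). Mean ± SEM of three experiments in duplicate.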

[5] = Antioxidant activity in human GM15850 cells assessed as inhibition of glutathione depletion-induced lipid peroxidation at 10 uM after 16 hrs using C11-BODIPY581/591 by FACS analysis relative to control; format: functional; set-up: scale not given: the % may be the effect or the level left; how it was run: as §2
GM15850 [6] = experiment: Cytoprotective activity in human GM15850 cells assessed as glutathione depletion-induced reduction of cell viability at 0.25 uM after 17 hrs by trypan blue exclusion assay relative to control; format: functional; how it was run: as §1
GM15850 [7] = experiment: Cytoprotective activity in human GM15850 cells assessed as glutathione depletion-induced reduction of cell viability at 0.125 uM after 17 hrs by trypan blue exclusion assay relative to control; format: functional; how it was run: as §1
GM15850 [8] = experiment: Cytoprotective activity in human GM15850 cells assessed as glutathione depletion-induced reduction of cell viability at 2.5 uM after 17 hrs by trypan blue exclusion assay relative to control; format: functional; how it was run: as §1

Compound	Activity (CCRF-CEM)	Activity (GM15850 [1])	Activity (GM15850 [2])	Activity [3]	Activity (GM15850 [4])	Activity [5]	Activity (GM15850 [6])	Activity (GM15850 [7])	Activity (GM15850 [8])
CCCCCCCCCCCCCC1=C(OC)C(=O)C=C(NCCCC(=O)O)C1=O	Active	74%	Active	41%	60%	51%	–	–	–
CCCCCCCCCCCCCC1=C(OC)C(=O)C=C(NCCCC(=O)OC(C)(C)C)C1=O	Active	93%	Active	72%	85%	86%	58%	48%	84%
CCCCCCCCCCCCCC1=C(O)C(=O)C=C(NCCCC(=O)OC(C)(C)C)C1=O	Active	50%	Active	26%	40%	37%	–	–	–
CCCCCCCCCCCCCC1=C(O)C(=O)C=C(NCCCC(=O)O)C1=O	Active	36%	Active	8%	27%	24%	–	–	–
